The nature of data set [1]: Stability of the compound in 0.1 M NH4HCO3 buffer at pH 8.2 assessed as half life in presence of chymotrypsin. It counts as physicochemical. As to conditions: for half-life: chymotrypsin in NH4HCO3 buffer; for t1/2: isolated protein. In short, it runs like this:
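Peptide 1 mg/mL stock; chymotrypsin 1 mg per 50 mL buffer; both diluted tenfold into 0.1 M NH4HCO3 pH 8.2 and incubated at 37 °C. Aliquots quenched with water/acetonitrile 60/40 containing 0.5% TFA and run on RP-HPLC. Half-life calculated from 214 nm peak areas over the first 5 h. Under 10% degradation at 24 h counted as stable. Enzyme-free samples at 0 and 24 h served as controls.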

In data set [2] the test system is Escherichia coli. The data set can be described thus: Antibacterial activity against Escherichia coli ATCC 25922. It is filed as functional.
Data set [3] deals with Staphylococcus aureus. Nature of the data set: Antibacterial activity against methicillin-resistant Staphylococcus aureus ATCC 33591. It counts as functional.
Data set [4] relates to Staphylococcus aureus. The data set can be described thus: Antibacterial activity against Staphylococcus aureus ATCC 25923. It is filed as functional.
A short description of data set [5]: Toxicity in human RBC assessed as hemolysis at 1 mM after 30 mins relative to control. As to conditions: red blood cells (RBC), read-out: Activity. It counts as cell-based, Erythrocyte. The method, boiled down: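 Fresh heparinized human erythrocytes, washed in normal saline. Peptides at 25–1000 μg/mL with 1% v/v final erythrocytes, 30 min at 37 °C with agitation. Supernatant OD read at 405 nm. Saline served as 0% and 1% Triton X as 100% hemolysis; percent lysis taken relative to their difference.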

Data set [6] can be described thus: Binding affinity to chymotrypsin by isothermal titration […]. In short, it runs like this:
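Isothermal titration calorimetry at 25 °C in 0.1 M NH4HCO3 pH 8.2. Peptide (2.1 mM in syringe) injected in 20 aliquots of 5 μL into stirred (150 rpm) chymotrypsin (0.1 mM), 400 s between injections. First injection point discarded. KD fitted from heats of interaction.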
(ITC needs no label: the signal is the heat of the interaction.)

The structures appear in SMILES notation. Values after ≈ are worked out from the molar mass of the structure shown. Non-standard residues stand in square brackets, D forms with d. Residues, ends and D or L forms follow the SMILES beside them. *: point of attachment. Phe(4-guanidino) = N=C(N)Nc1ccc(C[C@H](N)C(=O)O)cc1; Bip = N[C@@H](Cc1ccc(-c2ccccc2)cc1)C(=O)O; Dip = N[C@H](C(=O)O)C(c1ccccc1)c1ccccc1; Phe(4-NH2) = Nc1ccc(C[C@H](N)C(=O)O)cc1; hArg = N=C(N)NCCCC[C@H](N)C(=O)O; Agp = N=C(N)NC[C@H](N)C(=O)O; NHPhenethyl = c1ccc(CCN*)cc1; Orn = NCCC[C@H](N)C(=O)O; NHBn = c1ccc(CN*)cc1

Consider `N=C(N)NCCC[C@H](NC(=O)[C@@H](N)CCCNC(=N)N)C(=O)N[C@@H](Cc1c[nH]c2ccccc12)C(=O)NCc1ccccc1` (H-Arg-Arg-Trp-NHBn), for which, in data set [1], the half-life (usually how long it takes for the measured level to halve) was 7 h. Moreover, in data set [2], the Activity was >200 µM. The MIC (in general, the lowest concentration that inhibits growth of the organism) in data set [3] came out at 26 µM (≈ 15.7 µg/mL); in data set [4], 79 µM (≈ 47.9 µg/mL).
For the compound `N=C(N)NCCC[C@H](NC(=O)[C@H](Cc1ccccc1)NC(=O)[C@@H](N)CCCNC(=N)N)C(=O)NCc1ccccc1` (H-Arg-Phe-Arg-NHBn), the half-life in data set [1] is 3 h. The Activity in data set [2] is >200 µM. The MIC in data set [3] came to 83 µM (≈ 47 µg/mL); in data set [4] it was 165 µM (≈ 93.5 µg/mL).
With `NC(=O)[C@H](CCCN=C(N)N)NC(=O)[C@H](Cc1c[nH]c2ccccc12)NC(=O)[C@@H](N)CCCN=C(N)N` (H-Arg-Trp-Arg-NH2), in data set [5], the hemolysis at 0.5 h, 1000 µM was > 134%. The half-life in data set [1] is 5 h. Further, the Activity in data set [2] is >200 µM. Moreover, the MIC in data set [3] and in data set [4] was > 200 µM each time.
Regarding `N=C(N)NCCC[C@H](NC(=O)[C@H](Cc1c[nH]c2ccccc12)NC(=O)[C@@H](N)CCCNC(=N)N)C(=O)NCc1ccccc1` (H-Arg-Trp-Arg-NHBn), in data set [5], the hemolysis at 0.5 h, 1000 µM was > 5%. Further, the half-life in data set [1] is 2 h. The Activity in data set [2] is >200 µM. Further, the figures for the MIC in data set [3] and in data set [4] were 132 µM (≈ 80 µg/mL) and 79 µM (≈ 47.9 µg/mL), respectively.
As to `N=C(N)NCCC[C@H](NC(=O)[C@H](Cc1c[nH]c2ccccc12)NC(=O)[C@@H](N)CCCNC(=N)N)C(=O)NCCc1ccccc1` (H-Arg-Trp-Arg-NHPhenethyl), the half-life in data set [1] is 0.5 h. Moreover, the Activity in data set [2] was >200 µM. Besides, the MIC in data set [3] came out at 26 µM (≈ 16.1 µg/mL); in data set [4], 52 µM (≈ 32.2 µg/mL).
`N=C(N)NCCC[C@H](N)C(=O)N[C@@H](Cc1c[nH]c2ccccc12)C(=O)N[C@@H](CCCCN)C(=O)NCc1ccccc1` (H-Arg-Trp-Lys-NHBn): the half-life in data set [1] is 4 h. Also, the Activity in data set [2] was >200 µM. In addition, the MIC in data set [3] amounted to 54 µM (≈ 31.2 µg/mL); in data set [4], 163 µM (≈ 94.2 µg/mL).
For the compound `N=C(N)NCCC[C@H](N)C(=O)N[C@@H](Cc1c[nH]c2ccccc12)C(=O)N[C@@H](CNC(=N)N)C(=O)NCc1ccccc1` (H-Arg-Trp-[Agp]-NHBn), in data set [5], the hemolysis at 0.5 h, 1000 µM is > 2%. Further, the t1/2 result in data set [1] is “Stable”. Besides, the Activity in data set [2] was >200 µM. The MIC worked out at 16 µM (≈ 9.24 µg/mL) in data set [3] and 54 µM (≈ 31.2 µg/mL) in data set [4]. Besides, the Kd (usually the free concentration of one partner at which half of the binding sites on the other are occupied at equilibrium, for simple one-to-one binding) in data set [6] was determined as 61.1 µM.
Consider `N=C(N)NCCC[C@H](N)C(=O)N[C@@H](Cc1c[nH]c2ccccc12)C(=O)N[C@@H](CCCN)C(=O)NCc1ccccc1` (H-Arg-Trp-[Orn]-NHBn), for which the hemolysis at 0.5 h, 1000 µM in data set [5] was > 1%. Further, the half-life in data set [1] was 20 h. In addition, the Activity in data set [2] is >200 µM. The MIC in data set [3] stood at 55 µM (≈ 31 µg/mL); in data set [4] it was 110 µM (≈ 62 µg/mL).
On to `N=C(N)NCCC[C@H](N)C(=O)N[C@@H](Cc1c[nH]c2ccccc12)C(=O)N[C@@H](Cc1ccc(N)cc1)C(=O)NCc1ccccc1` (H-Arg-Trp-[Phe(4-NH2)]-NHBn), for which the hemolysis at 0.5 h, 1000 µM in data set [5] is > 5%. The t1/2 result in data set [1] is recorded as “Stable”. In addition, the Activity in data set [2] was >200 µM. Also, the MIC in data set [3] was found to be 79 µM (≈ 48.3 µg/mL); in data set [4], 157 µM (≈ 96 µg/mL).
`N=C(N)NCCC[C@H](N)C(=O)N[C@@H](Cc1c[nH]c2ccccc12)C(=O)N[C@@H](Cc1ccc(NC(=N)N)cc1)C(=O)NCc1ccccc1` (H-Arg-Trp-[Phe(4-guanidino)]-NHBn): the half-life in data set [1] was 4 h. In data set [2], the Activity is >200 µM. For the same compound, the MIC in data set [3] turned out to be 10 µM (≈ 6.54 µg/mL); in data set [4], 50 µM (≈ 32.7 µg/mL).
Regarding `N=C(N)NCCCC[C@H](NC(=O)[C@H](Cc1c[nH]c2ccccc12)NC(=O)[C@@H](N)CCCNC(=N)N)C(=O)NCc1ccccc1` (H-Arg-Trp-[hArg]-NHBn), in data set [1], the half-life is 1 h. Further, in data set [2], the Activity was >200 µM. The values for the MIC in data set [3] and in data set [4] were 52 µM (≈ 32.2 µg/mL) and 78 µM (≈ 48.3 µg/mL), respectively.
`N=C(N)NCCC[C@H](NC(=O)[C@H](Cc1ccc(-c2ccccc2)cc1)NC(=O)[C@@H](N)CCCNC(=N)N)C(=O)NCc1ccccc1` (H-Arg-[Bip]-Arg-NHBn): in data set [5], the hemolysis at 0.5 h, 1000 µM was > 5%. Further, the t1/2 entry in data set [1] is “Stable”. Besides, the Activity in data set [2] was >200 µM. Further, the MIC in data set [3] came out at 15 µM (≈ 9.64 µg/mL); in data set [4], 10 µM (≈ 6.43 µg/mL). The compound further returned a Kd in data set [6] of 18.4 µM.
Turning to `N=C(N)NCCC[C@H](NC(=O)[C@@H](NC(=O)[C@@H](N)CCCNC(=N)N)C(c1ccccc1)c1ccccc1)C(=O)NCc1ccccc1` (H-Arg-[Dip]-Arg-NHBn), the hemolysis at 0.5 h, 1000 µM in data set [5] was > 10%. The t1/2 entry in data set [1] is reported as “Stable”. Also, the Activity in data set [2] is >200 µM. In addition, the values for the MIC in data set [3] and in data set [4] were 10 µM (≈ 6.43 µg/mL) and 25 µM (≈ 16.1 µg/mL), respectively.
In the case of `N=C(N)NCCC[C@H](N)C(=O)N[C@@H](Cc1ccc(N)cc1)C(=O)N[C@@H](Cc1c[nH]c2ccccc12)C(=O)NCc1ccccc1` (H-Arg-[Phe(4-NH2)]-Trp-NHBn), in data set [1], the half-life was 17 h. Also, the Activity in data set [2] is >200 µM. Also, the MIC in data set [3] is 79 µM (≈ 48.3 µg/mL); in data set [4] it was 157 µM (≈ 96 µg/mL).
For the compound `N=C(N)NCCC[C@H](N)C(=O)N[C@@H](Cc1ccc(NC(=N)N)cc1)C(=O)N[C@@H](Cc1c[nH]c2ccccc12)C(=O)NCc1ccccc1` (H-Arg-[Phe(4-guanidino)]-Trp-NHBn), the hemolysis at 0.5 h, 1000 µM in data set [5] was > 2%. Moreover, the t1/2 entry in data set [1] was “Stable”. For the same compound, the Activity in data set [2] was >200 µM. Moreover, the MIC in data set [3] stood at 15 µM (≈ 9.81 µg/mL); in data set [4] it was 50 µM (≈ 32.7 µg/mL).

(Values after ChEMBL document CHEMBL1212827, “Unnatural amino acid side chains as S1, S1', and S2' probes yield cationic antimicrobial peptides with stability toward chymotryptic degradation” (J Med Chem, 2010).)
